Assay outcomes: PubChem, several laboratories
CAL PDZ FP-1 – human CAL PDZ-peptide interaction inhibition | Q9HD26 | purified CAL PDZ, TMR-peptide fluorescence polarization, 1 h | inhibition, % at 20 µM | 330,000 compounds, 0.02% hits | AID 504414;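 active = highest replicate inhibition of at least 40%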
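System: purified tagged CAL PDZ domain construct (CerCALP). Schedule: 1 h incubation at room temperature before polarization reading. Medium: 25 mM sodium phosphate pH 7.4, 150 mM NaCl, TCEP, IgG, Thesit. Read-out: percent inhibition from loss of millipolarization. Measured by: FP readout, S and P plane fluorescence. Probe or stimulus: fluorescent TMR peptide probe.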
A3G deaminase – blocks human APOBEC3G single-stranded DNA deamination; recombinant A3G, ssDNA deamination FAM/TAMRA fluorescence; inhibition, % at 20 µM; 330,000 compounds, 0.28% hits;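 active = inhibition of at least 40% at 20 µM, with no more than 30% in the related APOBEC3A deaminase screen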
APOBEC3A inh – blocks human APOBEC3A ssDNA deamination | P31941 | recombinant A3A, FAM/TAMRA ssDNA deamination fluorescence | inhibition, % at 20 µM | 330,000 compounds, 0.41% hits;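 active = at least 40% inhibition at 20 µM here, with at most 30% in a related deaminase screen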
Keap1-Nrf2 PPI – inhibitors of human Keap1-Nrf2 protein-protein interaction | Keap1 Kelch-Nrf2 peptide fluorescence polarization, 1536-well | inhibition, % at 9.4 µM | 340,000 compounds, 0.15% hits; in the data active = inhibition above about 12%;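 also: human Keap1 Kelch domain with fluorescein labeled Nrf2 9mer peptide probe; higher means more block of Keap1 binding to Nrf2 peptide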
Target sequence (Q14145 whole entry, looked up, the tested form may be a part): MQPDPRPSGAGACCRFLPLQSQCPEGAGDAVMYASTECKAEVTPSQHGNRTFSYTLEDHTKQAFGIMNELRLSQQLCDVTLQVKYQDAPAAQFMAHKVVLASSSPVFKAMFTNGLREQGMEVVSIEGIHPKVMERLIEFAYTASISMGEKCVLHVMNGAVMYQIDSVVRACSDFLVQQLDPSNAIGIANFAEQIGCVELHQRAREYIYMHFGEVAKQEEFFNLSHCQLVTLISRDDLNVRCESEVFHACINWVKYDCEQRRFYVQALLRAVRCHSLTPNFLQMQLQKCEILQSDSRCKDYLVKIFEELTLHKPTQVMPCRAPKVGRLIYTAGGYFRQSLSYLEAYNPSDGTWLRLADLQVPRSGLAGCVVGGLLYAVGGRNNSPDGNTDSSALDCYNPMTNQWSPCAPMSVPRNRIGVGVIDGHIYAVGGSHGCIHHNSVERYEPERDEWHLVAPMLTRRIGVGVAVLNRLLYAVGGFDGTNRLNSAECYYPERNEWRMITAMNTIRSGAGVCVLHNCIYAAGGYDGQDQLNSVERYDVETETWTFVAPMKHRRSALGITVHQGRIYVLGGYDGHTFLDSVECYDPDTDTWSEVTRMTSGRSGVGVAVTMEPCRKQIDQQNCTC
CAL PDZ FP-2 – CAL PDZ (human) peptide binding inhibition. Q9HD26. inhibition, % at 24.9 µM. 300,000 compounds, 0.92% hits. purified CAL PDZ, TMR-peptide fluorescence polarization, 1 h;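 active = mean inhibition of at least 30% with at least half of replicates also reaching 30%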
C-LANA FP – blocks KSHV LANA C-terminal domain binding to DNA | MBP-C-LANA/FAM-LBS DNA binding, fluorescence polarization | 340,000 compounds, 0.078% hits | inhibition, % at 9 µM;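 active = highest replicate inhibition at or above 60% at 9 µM, even if other replicates fall short; inactive = all replicates below 60% inhibition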
A number is an active result; - = inactive; . = no result shown; + = active, no number. A selection: hits, their analogues and other compounds. The true share with any hit is near 1.7%.

SMILES	CAL PDZ FP-1	A3G deaminase	APOBEC3A inh	Keap1-Nrf2 PPI	CAL PDZ FP-2	C-LANA FP
CC(C)c1ccc(N(CC(=O)N2CCOCC2)S(C)(=O)=O)cc1	-	-	-	-	86	-
O=C1CN(C(=O)COc2ccccc2Cl)c2ccccc2N1	-	-	-	-	45	-
O=C(NCc1ccccn1)c1cn(Cc2ccccc2)nn1	.	-	-	-	105	-
CC1CCC(NC(=O)c2ccc3c(c2)S(=O)(=O)c2ccccc2C3=O)CC1 (centres undefined)	42.5	-	-	-	-	-
COCCNC(=O)c1cc2cc(Br)cc(Br)c2oc1=O	-	-	-	-	48.2	-
O=C(O)c1ccccc1-c1ccc(/C=c2\sc3nc4cc(Br)cnc4n3c2=O)o1	-	-	-	-	-	74
CCOc1ccc(Cn2c(=O)sc3ccccc32)cc1OC	-	-	-	-	66.4	-
NS(=O)(=O)c1ccc2nc(NC(=O)c3ccc4c(c3)OCCO4)sc2c1	-	-	-	-	63	-
COc1ccccc1NS(=O)(=O)c1cccc(NC(=O)c2ccc3ccccc3n2)c1	-	-	-	-	-	-
CCn1ccc(=N)cc1	-	-	-	-	-	-
S=c1[nH]nc(-c2ccccc2)n1/N=C/c1cccc(Cl)c1	-	-	-	-	-	-
COC(=O)c1c(NC(=O)COC(=O)CNC(=O)c2ccco2)sc(C)c1C	-	-	-	-	58.5	-
COc1cc(OC)c(N(C)S(=O)(=O)c2cccc(C(=O)OCC(=O)N(C)C3CCCCC3)c2)cc1Cl	-	.	.	-	-	-
O=C(/C=C/Nc1ccc(S(=O)(=O)Nc2ncccn2)cc1)c1ccc(Cl)c(Cl)c1	-	-	-	15	-	-
COc1ccc(NC(=O)CCNS(=O)(=O)c2ccc3c(c2)CC(C)N3C(=O)C2CC2)cc1 (centres undefined)	-	-	-	-	34	-
Clc1ccc(-c2nnc3sc(-c4ccc(Br)o4)nn23)c(Cl)c1	-	-	-	-	-	-
Cc1ccc(C)c(NC(=O)C2CCN(C(=O)c3cccs3)CC2)c1	-	-	-	-	.	-
CCOCCCNC(=O)CCCOc1ccccc1	-	-	-	-	70	-
Cc1ccccc1C(=O)NCC(C)NC(=O)c1ccccc1C (centres undefined)	-	-	-	-	-	-
CSCC(C)N1CCC(CCC(=O)NC2CC2)CC1 (centres undefined)	-	-	-	-	-	-
O=C(C1CC(=O)N(c2ccc3c(c2)OCCO3)C1)N1CCN(c2ccccc2)CC1 (centres undefined)	-	-	-	-	46.7	-
Cc1nc2ccccc2c(=O)n1/N=C/c1c(O)ccc2ccccc12	-	-	-	-	-	-
O=C1CCCC(=O)N1c1ccc(NCCOCCO)c([N+](=O)[O-])c1	-	-	-	-	-	-
O=C(Cn1cc(COc2ccc(Br)cc2)nn1)c1ccc(O)cc1	-	.	.	-	-	-
O=Nc1c(O)ccc2cc(S(=O)(=O)O)ccc12	-	.	.	-	-	-
SMILES	CAL PDZ FP-1	A3G deaminase	APOBEC3A inh	Keap1-Nrf2 PPI	CAL PDZ FP-2	C-LANA FP
N/N=C(\c1ccccc1)c1cc(Br)ccc1N	.	-	-	-	47	-
Nc1nc(-c2ccc3c(c2)CCCC3)c(CC(=O)O)s1	-	-	-	-	-	-
Cc1ccc2nc(COC(=O)c3ccc(Cl)nc3)cc(=O)n2c1	-	-	-	-	46	-
Cc1ccc(N(CC(=O)NCCSCc2ccco2)S(C)(=O)=O)cc1	-	-	-	-	-	-
CCC(=O)/C=C1\Sc2ccc(OC)cc2N1CC	-	-	-	-	-	-
COCCn1c(SCC(=O)Nc2ccc(OC)c(S(N)(=O)=O)c2)nc2ccccc2c1=O	-	-	-	-	41	-
Cc1nn(C)c(C)c1NC(=S)Nc1ccc(S(=O)(=O)Nc2ncccn2)cc1	-	-	-	-	39.1	-
Cc1ccc(C)c(NC(NC(=O)c2ccccn2)C(Cl)(Cl)Cl)c1 (centres undefined)	-	-	-	-	.	-
COc1cccc(CN2CCNC(=O)C2CC(=O)NCC2CCOCC2)c1 (centres undefined)	-	-	-	-	.	-
CCN1CCN(C(c2cc(OC)ccc2OC)c2nnnn2Cc2ccccc2)CC1 (centres undefined)	-	-	-	-	53.9	-
Cc1cc([N+](=O)[O-])ccc1N	-	-	-	-	-	-
